sPLA2-III inh: Inhibits HGIII-sPLA2 liposome hydrolysis, primary screen. Q9NZ20. QFRET BODIPY PC-A2 liposome hydrolysis, fluorescence. inhibition, % at 12.2 µM. 370,000 compounds, 0.56% hits;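 active = inhibition above mean plus 3 SD of compounds lying within the high and low control bounds, cut at about 19% in these data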;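 note: 0% = median of test compound wells and 100% = no enzyme DMSO wells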
Target sequence (Q9NZ20 whole entry, looked up): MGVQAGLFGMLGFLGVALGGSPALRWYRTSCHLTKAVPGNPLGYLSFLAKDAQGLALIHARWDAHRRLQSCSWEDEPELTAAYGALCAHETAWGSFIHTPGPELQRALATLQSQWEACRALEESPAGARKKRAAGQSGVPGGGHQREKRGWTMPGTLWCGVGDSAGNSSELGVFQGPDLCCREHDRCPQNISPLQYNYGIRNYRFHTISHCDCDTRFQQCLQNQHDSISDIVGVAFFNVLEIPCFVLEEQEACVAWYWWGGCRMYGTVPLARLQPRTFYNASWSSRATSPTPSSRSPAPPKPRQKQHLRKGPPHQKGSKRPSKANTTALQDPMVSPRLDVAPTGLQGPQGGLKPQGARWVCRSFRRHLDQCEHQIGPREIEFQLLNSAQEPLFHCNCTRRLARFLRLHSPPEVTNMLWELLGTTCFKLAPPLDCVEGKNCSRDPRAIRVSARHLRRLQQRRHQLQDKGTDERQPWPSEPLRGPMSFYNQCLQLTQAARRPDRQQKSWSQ
ARFGAP1 inh: inhibits rat ARF GTPase activating protein 1; Arfgap1-stimulated ARF1 GTP hydrolysis, GDP FP detection; Q62848; AID 651572; 360,000 compounds, 0.26% hits; inhibition, % at 16.5 µM;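 active = inhibition above a per-plate limit, mean inhibition of low control wells plus 3 SD, cut at about 25% in these data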;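 note: 0% = DMSO wells with enzyme and 100% = wells lacking Arfgap1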
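System: truncated rat Arfgap1 GAP domain / Medium: HEPES-based buffer, pH 7.5 / Also added: N-terminally truncated human ARF1-GTP substrate / Incubation: enzyme reaction 120 min at 25 °C after 20 min preincubation / Measured by: FP of antibody-bound GDP Alexa 633 tracer, ex 620/em 688 nm / Replicates: singlicate, each compound tested once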
SKKanGAS inh: blocks kanamycin growth of S. pyogenes SKKanGAS strain; BacTiter-Glo, 6 h; inhibition, % at 7.5 µM; 300,000 compounds, 1.3% hits;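 active = mean replicate score, as percent of positive control median, at least 50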;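 note: strain carries kanamycin resistance gene driven by streptokinase promoter and grows in 40 µg/ml kanamycin; loss of luminescence reflects streptokinase promoter inhibition or plain growth inhibition; 0% = median of DMSO wells and 100% = positive control at its reference dose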
ASAP1 inh: ASAP1 ArfGAP inhibition. Q9ULH1. ASAP1-stimulated ARF1 GTP hydrolysis, GDP FP detection. inhibition, % at 16.5 µM. 360,000 compounds, 0.19% hits; in the data active = inhibition above about 25%;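 note: 0% = vehicle with enzyme and substrate and 100% = no enzyme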
Calb FLC: C. albicans growth modulation with fluconazole; C. albicans CaCi-2 + fluconazole, Alamar Blue growth, 48 h; growth inhibition, % (concentration not given with the values); 300,000 compounds, 0.57% hits; AID 1979;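 active = growth inhibition above about 58% in most replicates, limit read from the data, passing the limit was not always enough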;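 note: all wells also contain fluconazole at 8 µg/ml as a sub-toxic cotreatment; 0% = median of DMSO wells and 100% = median of geldanamycin control wells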
* = called active by the depositor; . = no result shown. An excerpt weighted towards active compounds, which were near 2.3% of everything screened.

SMILES	sPLA2-III inh	ARFGAP1 inh	SKKanGAS inh	ASAP1 inh	Calb FLC
COC(=O)[C@]12C[C@H](CC(=O)N3CCC(c4ccccc4)CC3)C(=O)N(CCc3ccc(OC)c(OC)c3)C1=C[C@H](C1CCCC1)O[C@@H]2C	-4.3	.	.	.	.
COc1ccc(N=Nc2ccc(O)c3ncccc23)cc1	11.8	-2.8	69.7*	-1.9	2.5
Cc1c(C(=O)Nc2nc3ccccc3[nH]2)oc2ccccc12	7.8	3.7	21.3	-1.8	0.8
O=C(Cc1ccccc1)Nc1nonc1NC(=O)c1ccccc1	-14.8	12.5	-0.2	10.4	80.6*
COc1cccc(C(=O)Nc2nc(-c3ccccc3)c(-c3ccccc3)o2)c1	-8.0	1.8	91.7*	8.7	-13.0
OC(c1ccccc1)(c1ccccc1)C1CCN(CCCOc2ccc(-c3cccnc3)cc2)CC1	-26.0	7.0	.	5.2	.
O=S1(=O)N=C(Nc2ccc(O)cc2)c2ccccc21	-3.8	7.6	0.8	14.6	4.0
O=C(c1ccco1)[C@@H]1[C@@H]2C(=O)N(c3ccccc3)C(=O)[C@@H]2C2c3ccccc3C=CN21 (some centres undefined)	-17.0	1.7	2.6	34.1*	4.0
COc1ccc(S[C@]2(C(=O)N3CCN(c4ncccn4)CC3)CC(=O)N(S(=O)(=O)c3ccc(F)cc3)[C@@H]2c2ccc(OC)cc2)cc1	-7.2	.	.	.	.
CCN(CC)C(=O)Cn1c(=O)n(-c2ccccc2)c(=O)c2c3c(sc21)CCC3	-5.7	2.6	3.2	16.5	112.5*
c1csc(-c2csc3nc(CN4CCOCC4)nc(NCc4ccc5c(c4)OCO5)c23)c1	-6.5	16.9	57.2*	-0.8	0.3
Cc1ccc(OC(=O)c2sc3ncn(C)c(=O)c3c2C)cc1	6.5	9.8	77.9*	-2.2	3.7
S=C(NCCc1ccccc1)N/N=C/c1ccc(Cl)cc1	-3.1	7.6	65.0*	-2.2	-8.9
Cc1ccc(-n2c(SCC(=O)c3ccccc3Cl)nnc2-c2cnccn2)cc1	-21.2	.	.	.	.
CCOC(=O)c1ccc(NC(=O)c2sc3nc4n(c(=O)c3c2C)CCC4)cc1	3.1	-0.8	61.6*	-8.2	23.1
CCc1ccc(/C=C2\Oc3cc(OC(=O)N4CCOCC4)ccc3C2=O)cc1	3.1	-12.5	2.9	-7.4	-16.3
NC(=O)c1ccccc1NCC(=O)c1ccc(F)cc1	21.3*	5.3	-1.1	13.9	1.4
O=C(CSc1nnc(-c2cccc(Cl)c2)n1Cc1ccco1)Nc1ccc2c(c1)OCO2	-19.2	.	.	.	.
COc1ccc(CNC(=O)/C=C/[C@H]2O[C@@H](n3ccc(=O)[nH]c3=O)[C@H](O)[C@@H]2O)cc1	11.2	2.5	.	6.2	.
O=c1c2ccccc2nc(/C=C/c2ccc([N+](=O)[O-])o2)n1CCCO	3.4	-1.6	49.9*	7.3	108.1*
COC(=O)Cn1nc(-c2ccccc2)c2ccccc21	-3.3	-6.8	18.5	-7.6	86.3*
CCc1c(-c2ccccc2F)ncn1CCc1ccccc1OC	-0.5	-1.2	.	2.0	.
Cc1c(CN2CCN(c3ncc(Cc4ccccc4)cn3)CC2)c(=O)n(-c2ccccc2)n1C	-7.1	-8.7	.	8.2	.
O=C(Nc1nnc(-c2ccccn2)o1)c1ccc(Br)cc1	5.1	1.9	5.5	-4.7	97.5*
O=C(CCc1ccccc1)N[C@H]1[C@H](OCc2ccccc2)CCC[C@@]12C(=O)N(Cc1ccccc1)c1ccc(-c3cnccn3)cc12	-19.1	.	.	.	.
SMILES	sPLA2-III inh	ARFGAP1 inh	SKKanGAS inh	ASAP1 inh	Calb FLC
COc1ccc(NC(=O)NN2CCN(C)CC2)cc1OC	-2.3	2.3	2.2	-3.1	-1.9
COc1ccc(C(=O)Nc2ccccc2-c2nnn(CC(=O)Nc3ccc4c(c3)OCCO4)n2)cc1	-1.6	9.0	66.0*	-0.6	35.2
OC(CCN1CCCCC1)(c1ccccc1)C1CC2C=CC1C2 (centres undefined)	4.2	.	.	.	.
C[C@H](CO)N1C[C@H](C)[C@@H](CN(C)C(=O)Nc2ccc(C(F)(F)F)cc2)OCc2cn(nn2)CCCC1=O	7.0	1.0	.	1.6	.
CN1c2ccccc2C(C)(C)[C@]12C=Cc1cc(O)ccc1O2	2.8	2.0	7.2	10.2	4.6
Clc1ccc(OCCn2ccnc2)c(Cl)c1	-14.0	1.5	-8.4	-1.6	0.4
COc1ccc(C(=O)NC(=S)NNC(=O)Cc2cccs2)cc1	5.7	7.7	17.9	0.2	9.8
O=[N+]([O-])c1cc(Cl)c(O)c2ncccc12	-11.7	-1.6	51.0*	-3.4	107.3*
O=C(O)c1ccccc1C(=O)NNc1ccc(F)cc1	1.8	-1.1	-2.8	4.5	101.9*
